The values that follow come from ChEMBL document CHEMBL4411266, “Triterpenoid Hydroxamates as HIF Prolyl Hydrolase Inhibitors” (J Nat Prod, 2018).

Data set [1] concerns the target T1, Hypoxia-inducible factor prolyl hydroxylase (Homo sapiens, UniProt Q96KS0+Q9NXG6+Q9GZT9+Q9H6Z9). Description: Inhibition of PHD (unknown origin) expressed in mouse NIH/3T3 cells harboring HRE-driven luciferase gene assessed as transactivation of HIF1alpha after 6 hrs by luciferase reporter gene assay. The format is cell-based. The method in brief: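 NIH-3T3 mouse cells stably carrying an EPO-HRE luciferase reporter (three HRE copies from the erythropoietin promoter) treated with compounds for 6 h. Cells then washed twice in PBS and lysed in Tris-phosphate pH 7.8 buffer with MgCl2, DTT, Triton X-100 and glycerol for 15 min at room temperature. Luciferase measured in the supernatant after centrifugation.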

For data set [2], the target named is T1, Hypoxia-inducible factor prolyl hydroxylase. The data set is described as follows: Inhibition of PHD (unknown origin) expressed in mouse NIH/3T3 cells harboring HRE-driven luciferase gene assessed as transactivation of HIF1alpha after 6 hrs by luciferase reporter gene assay relative to deferoxamine. The format is cell-based. An outline of the steps:
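Mouse NIH-3T3 cells with a stably transfected EPO-HRE luciferase reporter exposed to compounds for 6 h, then washed, lysed and read for luciferase in the cleared lysate. EC50 and intrinsic relative activity (IRA) were calculated relative to 150 μM deferoxamine as reference.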

Data set [3] relates to HEK-293T. The data set is described as follows: Effect on PHD2 expression in HEK293T cells at 10 uM under hypoxic condition by Western blot analysis. Type of data set: ADME, cell-based. The note with it: human. An outline of the steps:
(§1)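 HEK-293T cells were treated under hypoxia (1% O2) or normoxia, with or without compound. HIF-1α and PHD levels were read by Western blot: NP-40 lysis, 30 μg protein on 10% SDS-PAGE, PVDF transfer, HRP secondary and chemiluminescence.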

Data set [4] addresses T1, Hypoxia-inducible factor prolyl hydroxylase. Description: Inhibition of PHD in HEK293T cells assessed as reduction in HIF1alpha hydroxylation at 1 to 10 uM after 6 hrs in presence of proteasome inhibitor MG132. Type of data set: cell-based. An outline of the steps: (§2)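 HEK-293T cells were treated for 6 h in the presence of the proteasome inhibitor MG132. Hydroxylated HIF-1α and total HIF-1α were determined by immunoblot: 10% SDS-PAGE, PVDF transfer, HRP/chemiluminescence detection.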

The target is the same in data set [5]. Description: Inhibition of PHD in HEK293T cells assessed as increase in HIF1alpha expression at 1 to 10 uM after 3 hrs by Western blot analysis. Type of data set: cell-based. The method in brief:
(§3)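 HEK-293T cells treated for 3 h, with DFX (100 μM) as a reference. Cell lysates were made in Tris-HCl pH 7.5/NaCl/glycerol/NP-40 buffer with protease and phosphatase inhibitors. 30 μg protein was run on 10% SDS-PAGE, blotted to PVDF and probed for HIF-1α, PHD1, PHD2 and PHD3. Detection was by HRP secondary and chemiluminescence.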
On the technique in general: Immunoblotting shows a protein as a band on a membrane.

Data set [6] has as its system HEK-293T. The data set is described as follows: Effect on PHD1 expression in HEK293T cells at 1 to 10 uM after 3 hrs by Western blot analysis. The note with it: human. Type of data set: ADME, cell-based. The method in brief: as §3
Data set [7] deals with T1, Hypoxia-inducible factor prolyl hydroxylase. Description: Reversible inhibition of PHD (unknown origin) expressed in mouse NIH/3T3 cells harboring HRE-driven luciferase gene assessed as transactivation of HIF1alpha at 5 to 25 uM pretreated for 1 hr followed by compound washout and measured after 6 hrs by luciferase reporter gene assay. The format is cell-based. An outline of the steps:
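NIH-3T3-EPO-Luc cells stably carry an EPO-promoter 3×HRE-luciferase reporter. Cells were pretreated 1 h, then washed or not with PBS and incubated 6 h in complete medium. Lysis was in Tris-phosphate pH 7.8/MgCl2/DTT/Triton buffer and luciferase was read in the lysate. Data are fold induction over untreated cells, means ± SD, n = 3, one-way ANOVA with Tukey's test.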
Background: In a reporter assay the amount or activity of a reporter protein is the signal.

Data set [8] shares this target. Description: Inhibition of PHD in HEK293T cells assessed as increase in HIF1alpha expression at 1 to 10 uM after 6 hrs in presence of proteasome inhibitor MG132. The format is cell-based. The method in brief: as §2
Data set [9] has the same target. The data set is described as follows: Inhibition of PHD (unknown origin) expressed in mouse NIH/3T3 cells harboring HRE-driven luciferase gene assessed as transactivation of HIF1alpha at 1 to 25 uM after 6 hrs in presence of 50 uM betulinic acid by luciferase reporter gene assay. Type of data set: cell-based. An outline of the steps:
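NIH-3T3-EPO-Luc (3×HRE-luciferase) cells were preincubated 30 min with betulinic acid (50 μM), then treated with compound for 6 h. Cells were washed in PBS and lysed in Tris-phosphate pH 7.8 buffer, and luciferase was measured in the lysate. Data are fold induction over untreated cells, means ± SD, n = 3, one-way ANOVA with Tukey's test.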

Data set [10] has as its system HEK-293T. The data set is described as follows: Effect on PHD3 expression in HEK293T cells at 1 to 10 uM after 3 hrs by Western blot analysis. Type of data set: ADME, cell-based. The note with it: human. An outline of the steps:
as §3

Data set [11] concerns the target T1, Hypoxia-inducible factor prolyl hydroxylase. The data set is described as follows: Inhibition of PHD in HEK293T cells assessed as increase in HIF1alpha expression at 10 uM after 15 to 180 mins by Western blot analysis. Type of data set: cell-based. The method in brief: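 HEK-293T cells were stimulated over a time course and HIF-1α was followed by Western blot. Lysis was in NP-40 buffer with protease and phosphatase inhibitors. 30 μg protein was resolved on 10% SDS-PAGE, transferred to PVDF, and detected by HRP secondary and chemiluminescence.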

For data set [12], the system named is HEK-293T. Description: Effect on PHD2 expression in HEK293T cells at 1 to 10 uM after 3 hrs by Western blot analysis. Type of data set: ADME, cell-based. The note with it: human. An outline of the steps:
as §3

In data set [13] the test system is HEK-293T. The data set is described as follows: Effect on PHD2 expression in HEK293T cells at 10 uM under normoxic condition by Western blot analysis. The format is ADME, cell-based. The note with it: human. An outline of the steps:
as §1

Data set [14] concerns the target T1, Hypoxia-inducible factor prolyl hydroxylase. Description: Inhibition of PHD in HEK293T cells assessed as increase in HIF1alpha expression at 10 uM under normoxic condition by Western blot analysis. The format is cell-based. An outline of the steps:
as §1

Data set [15] has the same target. Description: Inhibition of PHD in HEK293T cells assessed as increase in HIF1alpha expression at 10 uM under hypoxic condition by Western blot analysis. Type of data set: cell-based. The method in brief:
as §1

The source made the active and inactive calls. The rule behind the calls is not given here.

T1 sequence (Q96KS0 whole entry, looked up): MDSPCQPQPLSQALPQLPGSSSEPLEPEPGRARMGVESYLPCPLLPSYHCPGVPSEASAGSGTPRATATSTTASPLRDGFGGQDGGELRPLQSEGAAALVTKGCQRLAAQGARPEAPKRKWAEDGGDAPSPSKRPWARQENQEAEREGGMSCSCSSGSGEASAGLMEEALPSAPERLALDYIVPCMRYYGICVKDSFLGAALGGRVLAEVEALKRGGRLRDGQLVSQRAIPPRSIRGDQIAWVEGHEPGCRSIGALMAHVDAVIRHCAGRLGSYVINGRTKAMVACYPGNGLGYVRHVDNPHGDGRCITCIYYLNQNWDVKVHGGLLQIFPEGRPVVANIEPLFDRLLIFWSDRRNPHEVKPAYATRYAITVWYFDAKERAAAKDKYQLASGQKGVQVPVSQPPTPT
T1 sequence (Q9GZT9 whole entry, looked up): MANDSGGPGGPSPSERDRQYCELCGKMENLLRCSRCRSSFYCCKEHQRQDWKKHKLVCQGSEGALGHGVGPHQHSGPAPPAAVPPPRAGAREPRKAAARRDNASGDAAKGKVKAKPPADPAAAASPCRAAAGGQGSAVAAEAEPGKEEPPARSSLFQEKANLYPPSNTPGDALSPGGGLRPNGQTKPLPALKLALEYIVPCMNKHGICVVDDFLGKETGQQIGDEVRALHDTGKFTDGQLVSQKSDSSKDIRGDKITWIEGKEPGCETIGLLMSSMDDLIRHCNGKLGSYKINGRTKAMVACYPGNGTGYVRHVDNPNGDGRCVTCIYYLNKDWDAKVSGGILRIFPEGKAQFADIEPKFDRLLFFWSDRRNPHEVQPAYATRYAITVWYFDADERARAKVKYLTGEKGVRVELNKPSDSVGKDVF
T1 sequence (Q9H6Z9 whole entry, looked up): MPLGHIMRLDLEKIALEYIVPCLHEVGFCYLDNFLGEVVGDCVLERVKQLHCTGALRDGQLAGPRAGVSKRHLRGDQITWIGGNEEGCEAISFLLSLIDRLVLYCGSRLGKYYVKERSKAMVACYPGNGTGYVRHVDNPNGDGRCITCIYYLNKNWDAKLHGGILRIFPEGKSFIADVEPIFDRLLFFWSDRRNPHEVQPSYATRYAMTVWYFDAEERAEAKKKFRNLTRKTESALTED
T1 sequence (Q9NXG6 whole entry, looked up): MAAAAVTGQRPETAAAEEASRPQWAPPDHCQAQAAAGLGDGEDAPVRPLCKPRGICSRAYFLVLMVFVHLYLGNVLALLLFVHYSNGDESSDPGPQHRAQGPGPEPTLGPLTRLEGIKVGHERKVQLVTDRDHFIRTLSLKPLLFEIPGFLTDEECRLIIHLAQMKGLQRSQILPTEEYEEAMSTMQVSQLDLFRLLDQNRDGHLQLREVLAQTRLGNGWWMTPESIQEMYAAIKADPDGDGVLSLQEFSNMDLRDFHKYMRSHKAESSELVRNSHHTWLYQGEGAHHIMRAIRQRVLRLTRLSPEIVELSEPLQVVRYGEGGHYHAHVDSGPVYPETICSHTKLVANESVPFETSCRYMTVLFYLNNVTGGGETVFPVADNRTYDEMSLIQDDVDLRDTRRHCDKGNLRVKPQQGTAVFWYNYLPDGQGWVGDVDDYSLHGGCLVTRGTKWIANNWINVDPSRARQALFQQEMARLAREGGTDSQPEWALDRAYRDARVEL

`CC1(C)[C@@H](O)CC[C@]2(C)[C@H]3C(=O)C=C4[C@@H]5C[C@@](C)(C(=O)O)CC[C@]5(C)CC[C@@]4(C)[C@]3(C)CC[C@@H]12` [ENOXOLONE]: the EC50 (as a rule, the concentration giving half of the maximal effect) in data set [1] was > 50 µM.

As for `C=C(C)[C@@H]1CC[C@]2(C(=O)NO)CC[C@]3(C)C(CC[C@@H]4[C@@]5(C)CC/C(=N\O)C(C)(C)[C@@H]5CC[C@]43C)[C@@H]12` (some centres undefined), in data set [2], the Intrinsic activity was found to be 0.31. The EC50 in data set [1] was found to be 6.8 µM.

Consider `C=C(C)[C@@H]1CC[C@]2(C(=O)O)CC[C@]3(C)C(CC[C@@H]4[C@@]5(C)CC[C@H](OC(=O)CC(C)(C)C(=O)O)C(C)(C)[C@@H]5CC[C@]43C)[C@H]12` (some centres undefined), for which the EC50 in [1] was > 50 µM.

As for `CC1(C)CCC2(C(=O)NO)CC[C@]3(C)C(=CC[C@@H]4[C@@]5(C)CC[C@H](O)C(C)(C)[C@@H]5CC[C@]43C)[C@@H]2C1` (single isomer, unassigned), the Intrinsic activity in [2] stood at 0.39. Also, the EC50 in data set [1] was determined as 16.4 µM.

`C=C(C)[C@@H]1CC[C@]2(C(=O)NO)CC[C@]3(C)C(CC[C@@H]4[C@@]5(C)Cc6cnoc6C(C)(C)[C@@H]5CC[C@]43C)[C@H]12` (some centres undefined): in [2], the Intrinsic activity amounted to 0.55. For the same molecule, in data set [1], the EC50 worked out at 2.6 µM.

Consider `CC1(C)CC[C@]2(C(=O)NO)CC[C@]3(C)C(=CC[C@@H]4[C@@]5(C)CCC(=O)OC(C)(C)[C@@H]5CC[C@]43C)[C@@H]2C1`, for which the Intrinsic activity in data set [2] was 2.2. Besides, the EC50 in [1] was determined as 5.8 µM.

As to `C=C(C)[C@@H]1CC[C@]2(C)[C@H](CC=C3[C@@H]4CC(C)(C)CC[C@]4(C(=O)OC)CC[C@]32C)[C@@]1(C)CCC(=O)NO`, in [2], the Intrinsic activity is 1.19. In [1], the EC50 is 7.5 µM.

In the case of `CC1(C)CCC2(C(=O)NO)CC[C@]3(C)C(=CC[C@@H]4[C@@]5(C)CC/C(=N\O)C(C)(C)[C@@H]5CC[C@]43C)[C@@H]2C1` (single isomer, unassigned), the Intrinsic activity in data set [2] stood at 0.43. Also, the EC50 in data set [1] was 3.8 µM.

For `CC1(C)CC[C@]2(C(=O)NO)CC[C@]3(C)C(=CC(=O)[C@@H]4[C@@]5(C)CC[C@H](O)C(C)(C)[C@@H]5CC[C@]43C)[C@@H]2C1`, the Intrinsic activity in [2] is 0.15. In data set [1], the EC50 came out at 11.4 µM.

For `C=C(C)[C@@H]1CC[C@]2(C(=O)NO)CC[C@]3(C)C(CC[C@@H]4[C@@]5(C)Cc6cn[nH]c6C(C)(C)[C@@H]5CC[C@]43C)[C@H]12` (some centres undefined), the Intrinsic activity in data set [2] turned out to be 0.34. In addition, the EC50 in data set [1] amounted to 2.4 µM.

Take `C[C@H]1[C@H](C)CC[C@]2(C(=O)NO)CC[C@]3(C)C(=CC[C@@H]4[C@@]5(C)CC/C(=N\O)C(C)(C)[C@@H]5CC[C@]43C)[C@H]12`: the Intrinsic activity in [2] was determined as 0.1. Moreover, the EC50 in data set [1] turned out to be 8.9 µM.

For the molecule `CC1(C)CCC2(C(=O)O)CC[C@]3(C)C(=CC(=O)[C@@H]4[C@@]5(C)CC[C@H](O)C(C)(C)[C@@H]5CC[C@]43C)[C@@H]2C1` (single isomer, unassigned), the EC50 in data set [1] is > 50 µM.

Regarding `CC1(C)CC[C@]2(C(=O)O)CC[C@]3(C)C(=CC[C@@H]4[C@@]5(C)CC[C@H](O)C(C)(C)[C@@H]5CC[C@]43C)[C@@H]2C1` [OLEANOLIC_ACID], the EC50 in [1] is > 50 µM.

As to `C[C@H]1[C@H](C)CC[C@]2(C(=O)O)CC[C@]3(C)C(=CC[C@@H]4[C@@]5(C)CC[C@H](O)C(C)(C)[C@@H]5CC[C@]43C)[C@H]12` [URSOLIC ACID], the EC50 in data set [1] is > 50 µM.

For `CC1(C)[C@@H](O)CC[C@]2(C)[C@H]3C(=O)C=C4[C@@H]5C[C@@](C)(C(=O)NO)CC[C@]5(C)CC[C@@]4(C)[C@]3(C)CC[C@@H]12`, the EC50 in data set [1] is > 50 µM.

For `C[C@H]1[C@H](C)CC[C@]2(C(=O)NO)CC[C@]3(C)C(=CC[C@@H]4[C@@]5(C)CC[C@H](O)C(C)(C)[C@@H]5CC[C@]43C)[C@H]12`, the Intrinsic activity in data set [2] is 0.17. In addition, in data set [1], the EC50 was determined as 7.7 µM.

Consider `C=C(C)[C@@H]1CC[C@]2(C(=O)NO)CC[C@]3(C)C(CC[C@@H]4[C@@]5(C)CC[C@H](O)C(C)(C)[C@@H]5CC[C@]43C)[C@@H]12` (some centres undefined), for which the Activity entry in data set [3], in data set [6], in data set [10], in [12] and in data set [13] was “Non-Toxic” throughout. Moreover, the inhibition entry in data set [4], in data set [5], in data set [7], in data set [8], in [11] and in data set [14] was “Active” throughout. The inhibition result in data set [15] was “Active”. Moreover, in data set [9], the inhibition result is “inactive”. The Intrinsic activity in data set [2] came to 0.36. In addition, the concentration for a half-maximal effect (EC50) in data set [1] is 4.8 µM.

For the molecule `C=C(C)[C@@H]1CC[C@]2(C(=O)O)CC[C@]3(C)[C@H](CC[C@@H]4[C@@]5(C)CC[C@H](O)C(C)(C)[C@@H]5CC[C@]43C)[C@@H]12` [BETULINIC ACID], the EC50 in [1] was > 50 µM.

With `CC1(C)CC[C@]2(C(=O)NO)CC[C@]3(C)C(=CC[C@@H]4[C@@]5(C)C[C@@H](O)[C@H](O)C(C)(C)[C@@H]5CC[C@]43C)[C@@H]2C1`, the Intrinsic activity in data set [2] was 0.1. Also, the EC50 in data set [1] worked out at 7.1 µM.

Consider `C=C(C)[C@@H]1CC[C@]2(C(=O)NO)CC[C@]3(C)C(CC[C@@H]4[C@@]5(C)CC=CC(C)(C)[C@@H]5CC[C@]43C)[C@H]12` (some centres undefined), for which the Intrinsic activity in [2] is 0.48. In addition, in [1], the EC50 turned out to be 3.2 µM.

With `CC1(C)CCC2(C(=O)NO)CC[C@]3(C)C(=CC[C@@H]4[C@@]5(C)CC=CC(C)(C)[C@@H]5CC[C@]43C)[C@@H]2C1` (single isomer, unassigned), the Intrinsic activity in data set [2] was 0.16. In addition, the EC50 in [1] amounted to 5 µM.

Consider `CC1(C)CC[C@]2(C(=O)O)CC[C@]3(C)C(=CC[C@@H]4[C@@]5(C)C[C@@H](O)[C@H](O)C(C)(C)[C@@H]5CC[C@]43C)[C@@H]2C1` [MASLINIC ACID], for which the EC50 in data set [1] was > 50 µM.
